Laboratory results as given in ChEMBL document CHEMBL1142748, “The tert-butyl dimethyl silyl group as an enhancer of drug cytotoxicity against human tumor cells” (Bioorg Med Chem Lett, 2005).
Activity calls are given as the source filed them. The rule behind the calls is not given here.

Experiments:
HL-60 [1] = experiment: Lethal concentration required for net loss in 50% of HL60 human leukemia cells; type: functional; details: read-out: LC50 (the source's name)
Outline: (§1)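 Modified NCI protocol with SRB read-out after 48 h drug exposure. Compounds were diluted from a DMSO stock at 400× the top final concentration, at five 10-fold dilutions in duplicate, with DMSO-matched controls. Cells were fixed with ice-cold TCA (80% w/v for HL60, 50% w/v for MCF7) for 60 min at 4 °C. OD was read at 490 nm and corrected for medium-only background. Percent growth came from OD at the start versus the end of exposure. LC50 is the concentration giving net loss of 50% of cells, from dose-response curves; values are means of 2–4 experiments.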

HL-60 [2] = experiment: Concentration required for 50% reduction of cellular net growth of HL60 human leukemia cells; type: functional
Outline: (§2)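 HL60 leukemia cells were grown in 96-well format following a modified NCI protocol. Compounds in DMSO were tested in duplicate at five 10-fold dilutions, and controls received equivalent DMSO. After 48 h exposure, cells were fixed with ice-cold 80% (w/v) TCA for 60 min at 4 °C, then stained by SRB and read at OD 490 nm. Percent growth came from start versus end OD, corrected for medium-only background. GI50 and TGI were read from dose–response curves as the mean of 2–4 experiments ± SD.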

MCF7S [3] = experiment: Lethal concentration required for net loss in 50% of MCF-7 human breast cancer cells; type: functional; details: read-out: LC50 (the source's name); outline: as §1
HL-60 [4] = experiment: Concentration required for Total growth inhibition of HL60 human leukemia cells; type: functional; outline: as §2
MCF7S [5] = experiment: Concentration required for Total growth inhibition of MCF-7 human breast cancer cells; type: functional
Outline: as §2, with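 “MCF7 breast cancer cells” for “HL60 leukemia cells”, “ice-cold 50%” for “ice-cold 80%”, “for medium” for “for medium-only”, “were taken” for “were read”, “from” for “from dose–response”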

MCF7S [6] = experiment: Concentration required for 50% reduction of cellular net growth of MCF-7 human breast cancer cells; type: functional
Outline: as §2, with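 “MCF7 breast cancer cells” for “HL60 leukemia cells”, “ice-cold 50%” for “ice-cold 80%”, “for medium” for “for medium-only”, “were taken” for “were read”, “from” for “from dose–response”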

MCF7S [7] = experiment: Concentration required for 50% reduction of cellular net growth of MCF-7 human breast cancer cells; na=no activity; type: functional, cell-based
Outline: as §2, with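 “MCF7 breast cancer cells” for “HL60 leukemia cells”, “ice-cold 50%” for “ice-cold 80%”, “for medium” for “for medium-only”, “were taken” for “were read”, “from” for “from dose–response”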

HL-60 [8] = experiment: Concentration required for 50% reduction of cellular net growth of HL60 human leukemia cells; na=no activity; type: functional, cell-based; outline: as §2
MCF7S [9] = experiment: Concentration required for 50% reduction of cellular net growth of MCF-7 human breast cancer cells;na=no activity; type: functional, cell-based
Outline: as §2, with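 “MCF7 breast cancer cells” for “HL60 leukemia cells”, “ice-cold 50%” for “ice-cold 80%”, “for medium” for “for medium-only”, “were taken” for “were read”, “from” for “from dose–response”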

| Compound | GI50 (HL-60 [2]) | GI50 (MCF7S [6]) | GI50 (HL-60 [8]) | TGI (MCF7S [5]) | other results |
| --- | --- | --- | --- | --- | --- |
| CC(C)(C)[Si](C)(C)O[C@H]1CCCO[C@@H]1/C=C\CO | 26 µM | 6.4 µM |  | 23 µM | CC50 (HL-60 [1]): 88 µM; CC50 (MCF7S [3]): 63 µM; TGI (HL-60 [4]): 64 µM |
| COC(=O)/C=C/C[C@H]1OCCC[C@@H]1OC(C)=O |  |  | inactive |  | GI50 (MCF7S [7]): inactive |
| OC/C=C/[C@H]1OCCC[C@@H]1O |  |  | inactive |  | GI50 (MCF7S [9]): inactive |
| C=CCO[C@H]1CCCO[C@@H]1CC=O |  |  | inactive |  |  |
| COC(=O)/C=C/C[C@H]1OCCC[C@@H]1OC(=O)c1ccccc1 |  | inactive | inactive |  |  |
| COC(=O)/C=C/[C@H]1OCCC[C@@H]1O[Si](C)(C)C(C)(C)C | 22 µM | 24 µM |  | 80 µM | CC50 (MCF7S [3]): 94 µM; TGI (HL-60 [4]): 69 µM |
| COC(=O)/C=C/C[C@H]1OCCC[C@@H]1O |  |  | inactive |  | GI50 (MCF7S [9]): inactive |

More lines, main results first:

| GI50 (HL-60 [2]) | GI50 (MCF7S [6]) | GI50 (HL-60 [8]) | Compound | TGI (MCF7S [5]) | other results |
| --- | --- | --- | --- | --- | --- |
| 27 µM | 25 µM |  | CC(C)(C)[Si](C)(C)O[C@H]1CCCO[C@@H]1C/C=C/CO | 83 µM |  |
| 31 µM | 61 µM |  | CC(C)(C)[Si](C)(C)O[C@H]1CCCO[C@@H]1/C=C/CO |  |  |
| 22 µM | 18 µM |  | COC(=O)/C=C/C[C@H]1OCCC[C@@H]1O[Si](C)(C)C(C)(C)C | 48 µM | TGI (HL-60 [4]): 77 µM |
|  |  | inactive | CC(C)(C)[Si](C)(C)O[C@H]1CCCO[C@@H]1CC#N |  |  |
| 46 µM | 55 µM |  | CC(C)(C)[Si](C)(C)O[C@H]1CCCO[C@@H]1CCO |  |  |
| 40 µM | 21 µM |  | CC(C)(C)[Si](C)(C)O[C@H]1CCCO[C@@H]1CC=O | 82 µM |  |
|  | 86 µM | inactive | CC(C)(C)[Si](C)(C)OC/C=C/[C@H]1OCCC[C@@H]1O |  |  |
|  | 32 µM | inactive | COC(=O)/C=C\[C@H]1OCCC[C@@H]1O[Si](C)(C)C(C)(C)C | 82 µM |  |
